According to ChEMBL document CHEMBL4715860 (J Med Chem, 2020):
Activity calls are given as the source filed them. The rule behind the calls is not given here.

Columns and labels:
[1] = Metabolic stability in CD1 mouse hepatocytes assessed as parent compound remaining at 5 uM incubated for 3 hrs by LC-MS analysis; format: ADME, cell-based, Hepatocyte; conditions: read-out: Stabilty
How it was run: (§1)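 Cryopreserved primary hepatocytes in suspension (CD-1 mouse, Sprague-Dawley rat, Beagle dog, human). Compound diluted from 10 mM DMSO stock to 5 μM final. Sampled at 0, 15, 60, 90 and 180 min, protein precipitated with ACN plus internal standard, supernatant analysed by LC−MS. Run in duplicate. 7-ethoxycoumarin as positive control. Hepatocyte-free medium incubations as negative control.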

[2] = Metabolic stability in Sprague-Dawley rat hepatocytes assessed as parent compound remaining at 5 uM incubated for 3 hrs by LC-MS analysis; format: ADME, cell-based, Hepatocyte; conditions: read-out: Stabilty; how it was run: as §1
[3] = Metabolic stability in Beagle dog hepatocytes assessed as parent compound remaining at 5 uM incubated for 3 hrs by LC-MS analysis; format: ADME, cell-based, Canis lupus familiaris, Hepatocyte; conditions: read-out: Stabilty; how it was run: as §1
[4] = Intrinsic clearance in CD1 mouse hepatocytes assessed per million cells at 5 uM incubated for 3 hrs by LC-MS analysis; format: ADME, cell-based, Hepatocyte; conditions: read-out: CLH
How it was run: (§2)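 Cryopreserved primary hepatocytes in suspension from CD-1 mouse, Sprague-Dawley rat, Beagle dog and human. Compound at 5 μM final (from 10 mM DMSO stock). Samples taken at 0, 15, 60, 90 and 180 min and quenched with ACN plus internal standard. Parent quantified by LC-MS. Hepatocyte-free medium incubations served as negative control; 7-ethoxycoumarin as positive control. Duplicate; CLint per 10^6 cells and t1/2.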

[5] = Intrinsic clearance in Sprague-Dawley rat hepatocytes assessed per million cells at 5 uM incubated for 3 hrs by LC-MS analysis; format: ADME, cell-based, Hepatocyte; conditions: read-out: CLH; how it was run: as §2
[6] = Intrinsic clearance in human hepatocytes assessed per million cells at 5 uM incubated for 3 hrs by LC-MS analysis; format: ADME, cell-based, Hepatocyte; conditions: read-out: CLH; how it was run: as §2
[7] = Metabolic stability in CD1 mouse hepatocytes assessed as half-life at 5 uM incubated for 3 hrs by LC-MS analysis; format: ADME, cell-based, Hepatocyte; how it was run: as §2
Rattus norvegicus = test: In vivo inhibition of PI3Kalpha Sprague-Dawley rat assessed as increase in plasma insulin concentration at 5 mg/kg, po measured after 8 hrs by ELISA; format: functional, organism-based
How it was run: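 Male Sprague Dawley rats dosed orally at 5 mg/kg; plasma insulin and glucose followed over time against vehicle, n = 3, mean ± SEM.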

[8] = Tmax in C57BL/6J mouse plasma at 10 mg/kg, po administered as single dose by mass spectrometry based UHPLC analysis; format: ADME, organism-based
How it was run: (§3)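 Female C57BL/6J mice dosed orally at 10 mg/kg in 20% Captisol, either once or once daily for 4 days with sampling after the last dose on day 4. Plasma and brain concentrations followed over time. Tmax taken from at least 3 time points.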

[9] = Elimination half life in C57BL/6J mouse plasma at 10 mg/kg, po administered as single dose by mass spectrometry based UHPLC analysis; format: ADME, organism-based; conditions: read-out: beta t1/2 (converted)
How it was run: (§4)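 Female C57BL/6J mice, one oral dose of 10 mg/kg in 20% Captisol; plasma and brain levels over time, n = 3 per time point (mean).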

[10] = Cmax in C57BL/6J mouse plasma at 10 mg/kg, po administered once a day for 4 consecutive days by mass spectrometry based UHPLC analysis; format: ADME, organism-based; design: route oral, dose 10 mg/kg, time 4 day
How it was run: (§5)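 Female C57BL/6J mice given 10 mg/kg p.o. in 20% Captisol once daily for 4 consecutive days. Plasma and brain sampled after the final dose on day 4, n = 3 per time point.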

[11] = Tmax in C57BL/6J mouse plasma at 10 mg/kg, po administered once a day for 4 consecutive days by mass spectrometry based UHPLC analysis; format: ADME, organism-based; conditions: time 4 day; how it was run: as §3
[12] = Elimination half life in C57BL/6J mouse plasma at 10 mg/kg, po administered once a day for 4 consecutive days by mass spectrometry based UHPLC analysis; format: ADME, organism-based; conditions: time 4 day, read-out: beta t1/2 (converted); how it was run: as §5
[13] = AUC (0 to 8 hrs) in C57BL/6J mouse plasma at 10 mg/kg, po administered once a day for 4 consecutive days by mass spectrometry based UHPLC analysis; format: ADME, organism-based; design: route oral, time 4 day, dose 10 mg/kg; how it was run: as §5
[14] = Elimination half life in C57BL/6J mouse brain at 10 mg/kg, po administered as single dose by mass spectrometry based UHPLC analysis; format: ADME, organism-based; conditions: read-out: beta t1/2 (converted); how it was run: as §4
[15] = Tmax in C57BL/6J mouse brain at 10 mg/kg, po administered once a day for 4 consecutive days by mass spectrometry based UHPLC analysis; format: ADME, organism-based; conditions: time 4 day; how it was run: as §3
[16] = Elimination half life in C57BL/6J mouse brain at 10 mg/kg, po administered once a day for 4 consecutive days by mass spectrometry based UHPLC analysis; format: ADME, organism-based; conditions: time 4 day, read-out: beta t1/2 (converted); how it was run: as §5
[17] = AUC (0 to 8 hrs) in C57BL/6J mouse brain at 10 mg/kg, po administered once a day for 4 consecutive days by mass spectrometry based UHPLC analysis; format: ADME, organism-based; design: route oral, time 4 day, dose 10 mg/kg; how it was run: as §5
[18] = Tmax in C57BL/6J mouse plasma at 25 mg/kg, po administered as single dose by mass spectrometry based UHPLC analysis; format: ADME, organism-based
How it was run: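 Female C57BL/6J mice given a single oral dose of 25 mg/kg. Plasma and brain levels followed over time (n = 3 per time point, mean). Tmax is the time of maximal concentration.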

[19] = AUC (0 to 8 hrs) in C57BL/6J mouse brain at 25 mg/kg, po administered as single dose by mass spectrometry based UHPLC analysis; format: ADME, organism-based; design: time < 8 hr, route oral, dose 25 mg/kg
How it was run: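 One oral dose of 25 mg/kg to female C57BL/6J mice. Plasma and brain concentrations followed over time, n = 3 per time point (mean).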

Mus musculus [20] = test: In vivo inhibition of PI3Kalpha in C57BL/6J mouse assessed as increase in plasma glucose concentration at 25 mg/kg, po measured after 8 hrs by glucoseoxidase-peroxide coupled colorimetric assay; format: functional, organism-based
How it was run: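 Female C57BL/6J mice given one oral dose (25 mg/kg); plasma insulin and glucose monitored over time, mean ± SEM.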

Mus musculus [21] = test: In vivo inhibition of mTORC2 signalling pathway in C57BL/6J mouse assessed as reduction in PKB/Akt phosphorylation at Ser473 in brain at 25 mg/kg, po incubated for 30 mins by Western blot analysis; format: functional, organism-based
How it was run: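 Female C57BL/6J mice dosed at 25 mg/kg p.o.; cortex collected 30 min later and lysed. Equal protein run on SDS-PAGE and western blotted for pS6(Ser235/236), pPKB(Ser473) and α-tubulin, detected by HRP secondary antibodies and ECL. Signal expressed as % of control cortex, n = 3, mean ± SEM, unpaired t-test.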

Mus musculus [22] = test: In vivo inhibition of mTORC1 signalling in C57BL/6J mouse assessed as reduction in RPS6 phosphorylation at S235/236 residue in brain at 25 mg/kg, po measured after 8 hrs by Western blot analysis; format: functional, organism-based
How it was run: (§6)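 Time course in female C57BL/6J mice after 25 mg/kg p.o.: cortex taken at set time points and western blotted for pS6 and pPKB. Signals quantified against α-tubulin as % of control cortex; n = 3 per time point and n = 9 controls. Brain compound level measured in the same mice.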

Mus musculus [23] = test: In vivo inhibition of mTORC2 in C57BL/6J mouse assessed as reduction in PKB/Akt phosphorylation at Ser473 in brain at 25 mg/kg, po measured after 8 hrs by Western blot analysis; format: functional, organism-based; how it was run: as §6
[24] = Toxicity in Balb/c nude mouse assessed as change in body weight at 100 mg/kg, po administered once daily for 14 days measured for 7 days starting from post last dose; format: organism-based; conditions: in vivo, 504 h, time 21 day

In the case of `C[C@@H]1COCCN1c1nc(-c2cnc(N)cc2C(F)F)nc(N2[C@H](C)COC[C@@H]2C)n1`, the remaining at 3 h, 5 µM [1] was 48.4%, the remaining at 3 h, 5 µM [2] was 42.3% and the remaining at 3 h, 5 µM [3] was 75.6%. It also gave a hepatocyte CLint at 5 µM [4] of 4.3 µL/min/1e6 cells, a hepatocyte CLint at 5 µM [5] of 5.3 µL/min/1e6 cells and a hepatocyte CLint at 5 µM [6] of 5.3 µL/min/1e6 cells. The half-life at 5 µM [7] was 3.35 h, the inhibition (Rattus norvegicus) was “inactive” and the Tmax [8] was 0.5 h. The half-life [9] was 3 h, the Cmax [10] was 947 ng/mL and the Tmax [11] was 0.5 h. For the same molecule, the half-life [12] was 2.2 h, the AUC at 96 h [13] was 2370 ng·h/mL and the half-life [14] was 2.9 h. The Tmax [15] was 0.5 h, the half-life [16] was 2.3 h and the AUC at 96 h [17] was 3050 ng·h/mL. For the same molecule, the Tmax [18] was 0.2 h, the AUC(0-t) at 8 h [19] was 17100 ng·h/mL and the inhibition (Mus musculus [20]) was “inactive”. The inhibition (Mus musculus [21]) was “Active”, the inhibition (Mus musculus [22]) was “inactive” and the inhibition (Mus musculus [23]) was “inactive”. The Activity [24] was “Non-Toxic”.
